Data as given in ChEMBL document CHEMBL1155280, “New arylthioindoles and related bioisosteres at the sulfur bridging group. 4. Synthesis, tubulin polymerization, cell growth inhibition, and molecular modeling studies” (J Med Chem, 2009).
Active and inactive are the calls of the source. The calls are words filed in the database; no cut-off is given here.

Assays:
[1] = Inhibition of tubulin polymerization after 20 mins by spectrophotometry
Procedure, shortened: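 Tubulin 10 μM in 0.8 M monosodium glutamate, pH 6.6, preincubated 15 min at 30 °C with varying drug, chilled on ice. GTP added to 0.4 mM, turbidity at 350 nm followed 20 min at 30 °C. Extent of assembly measured; IC50 ± SD.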

[2] = system: MCF7; assay: Growth inhibition of human MCF7 cells after 48 hrs by sulforhodamine B assay; type: functional, cell-based; settings: MCF7, 48 h
[3] = species: Bos taurus; assay: Inhibition of [3H]colchicine binding to bovine tubulin at 5 uM after 10 mins by DEAE-cellulose filter method
[4] = system: HCT-116; assay: Antiproliferative activity against human HCT116 cells expressing mismatch repair gene MLH1 complemented with chromosome 3 assessed as cell proliferation at 0.5 uM after 24 hrs by MTT assay relative to control; type: functional; settings: HCT-116, 24 h, read-out: Activity
Procedure, shortened: (§1)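 HeLa and HCT116/chr3 cells grown at 37 °C, 5% CO2 in D-MEM with 10% fetal calf serum (HCT116/chr3 medium plus 500 μg/mL G418). Seeded 1 × 10^3 cells/well, treated 24 h later for 24 h from 10 mM DMSO stock; 1% DMSO solvent control. Quadruplicate, repeated three times; given as % of control ± SD.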

[5] = system: HeLa; assay: Antiproliferative activity against human HeLa cells assessed as cell proliferation at 1 uM after 24 hrs by MTT assay relative to control; type: functional; settings: read-out: Activity; procedure, shortened: as §1
[6] = system: HCT-116; assay: Antiproliferative activity against human HCT116 cells expressing mismatch repair gene MLH1 complemented with chromosome 3 assessed as cell proliferation at 1 uM after 24 hrs by MTT assay relative to control; type: functional; settings: HCT-116, 24 h, read-out: Activity; procedure, shortened: as §1
[7] = system: U-937; assay: Cytotoxicity against human U937 cells after 48 hrs by MTT assay; type: functional, cell-based
Procedure, shortened: (§2)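 MTT assay. Seeded 10^5 cells/well, compound added after 24 h at 10, 30, 50, 100, 150, 200 nM for 24 or 48 h. MTT 1 mg/mL, 2 h at 37 °C in dark, formazan dissolved in DMSO, read at 550 nm. Triplicate; 0.5% DMSO control.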

[8] = system: M14; assay: Cytotoxicity against human M14 cells assessed as effect on cell morphology at 300 nM after 48 hrs by time-lapse microscopy; type: functional, cell-based
Procedure, shortened: (§3)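 Morphology of HEK and M14 cells followed by time-lapse microscopy in 96-well plates at 37 °C, 5% CO2, with images captured every hour over 48 h.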

[9] = system: HEK293; assay: Cytotoxicity against HEK293 cells at 10 to 200 nM by MTT assay; type: cell-based; settings: human, hek293, 0.2 µM; TDE = time-dependent effect; procedure, shortened: as §2
[10] = Growth inhibition of Potorous tridactylus PtK2 cells; type: cell-based
Procedure, shortened: (§4)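 Human aortic smooth muscle, PtK2 kidney epithelial, rat A10 aortic smooth muscle and HUVEC lines grown as the supplier recommends, under 5% CO2.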

[11] = system: HEK293; assay: Cytotoxicity against HEK293 cells assessed as effect on cell morphology at 300 nM after 48 hrs by time-lapse microscopy; type: cell-based; settings: human, hek293, 48 h, 0.3 µM; procedure, shortened: as §3
[12] = Growth inhibition of mouse J774.1 cells at 300 nM after 48 hrs by MTT assay relative to control; type: cell-based; settings: read-out: GI
[13] = system: U-937; assay: Cytotoxicity against human U937 cells at 10 to 200 nM by MTT assay; type: functional, cell-based; settings: TDE = time-dependent effect; procedure, shortened: as §2
[14] = Growth inhibition of HSMC; type: cell-based; settings: Homo sapiens; procedure, shortened: as §4
[15] = system: M14; assay: Cytotoxicity against human M14 cells after 48 hrs by MTT assay; type: functional, cell-based; procedure, shortened: as §2
[16] = system: A10; assay: Growth inhibition of rat A10 cells; type: cell-based; procedure, shortened: as §4
[17] = system: MCF7; assay: Selectivity index, ratio of IC50 for HUVEC to IC50 for human MCF7 cells
Procedure, shortened: (§5)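 Selectivity index: IC50 in the named nontransformed line divided by IC50 in MCF-7 cells.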

[18] = system: MCF7; assay: Selectivity index, ratio of IC50 for rat A10 cells to IC50 for human MCF7 cells; type: functional; procedure, shortened: as §5
[19] = system: MCF7; assay: Selectivity index, ratio of IC50 for Potorous tridactylus PtK2 cells to IC50 for human MCF7 cells; type: functional; procedure, shortened: as §5
[20] = system: HeLa; assay: Antiproliferative activity against human HeLa cells assessed as cell proliferation at 0.5 uM after 24 hrs by MTT assay relative to control; type: functional; settings: read-out: Activity; procedure, shortened: as §1
[21] = system: HUVEC; assay: Growth inhibition of HUVEC; type: cell-based; settings: Homo sapiens; procedure, shortened: as §4
[22] = species: Homo sapiens; assay: Selectivity index, ratio of IC50 for HSMC to IC50 for human MCF7; procedure, shortened: as §5
[23] = system: M14; assay: Cytotoxicity against human M14 cells at 10 to 200 nM by MTT assay; type: functional, cell-based; settings: TDE = time-dependent effect; procedure, shortened: as §2
[24] = system: HEK293; assay: Cytotoxicity against HEK293 cells after 48 hrs by MTT assay; type: cell-based, Homo sapiens; procedure, shortened: as §2

## COc1cc(Cc2c[nH]c3ccccc23)cc(OC)c1OC
[1]
  IC50: 28000 nM

## CCOC(=O)c1[nH]c2ccc(OC)cc2c1Sc1cc(OC)c(OC)c(OC)c1
[2]
  IC50: 46 nM
[1]
  IC50: 2400 nM
[3]
  inhibition: 71%

## COC(=O)c1[nH]c2ccc(Cl)cc2c1Cc1cc(OC)c(OC)c(OC)c1
[2]
  IC50: 87 nM
[1]
  IC50: 1700 nM
[3]
  inhibition: 49%

## CCOC(=O)c1[nH]c2ccc(Cl)cc2c1C(=O)c1cc(OC)c(OC)c(OC)c1
[2]
  IC50: 110 nM
[1]
  IC50: 1400 nM
[3]
  inhibition: 49%

## COc1cc(Sc2c[nH]c3ccccc23)cc(OC)c1OC
[1]
  IC50: 2600 nM
[3]
  inhibition: 68%

## COC(=O)c1[nH]c2ccccc2c1C(=O)c1cc(OC)c(OC)c(OC)c1
[2]
  IC50: 33 nM
[1]
  IC50: 2700 nM
[3]
  inhibition: 49%

## COC(=O)c1[nH]c2ccc(OC)cc2c1C(O)c1cc(OC)c(OC)c(OC)c1 (stereo unspecified)
[1]
  IC50: > 40000 nM

## COC(=O)c1[nH]c2ccc(OC)cc2c1C(=O)c1cc(OC)c(OC)c(OC)c1
[4]
  growth at 0.5 µM: 57%
[5]
  growth at 1 µM: 54%
[6]
  growth at 1 µM: 55%
[7]
  Activity: Dose-dependent effect
[7]; U-937, 48 h
  IC50: 155 nM
[8]
  Activity: Active
[9]
  Activity: tde
[10]
  IC50: 190 nM
[11]
  Activity: Toxic
[12]
  inhibition at 48 h, 0.3 µM: 20%
[13]
  Activity: tde
[2]
  IC50: 17 nM
[14]
  IC50: 35 nM
[15]
  Activity: Dose-dependent effect
[15]; M14, 48 h
  IC50: 100 nM
[16]
  IC50: 95 nM
[17]
  Ratio IC50: 6.5
[18]
  Ratio IC50: 5.6
[19]
  Ratio IC50: 11
[20]
  growth at 0.5 µM: 55%
[21]
  IC50: 110 nM
[22]
  Ratio IC50: 2.1
[1]
  IC50: 670 nM
[23]
  Activity: tde
[24]; Homo sapiens, HEK293, 48 h
  IC50: 140 nM
[24]; human, hek293, 48 h
  Activity: Dose-dependent effect
[3]
  inhibition: 78%

## COc1ccc2[nH]cc(Sc3cc(OC)c(OC)c(OC)c3)c2c1
[2]
  IC50: 22 nM
[1]
  IC50: 4100 nM
[3]
  inhibition: 61%

## CCOC(=O)c1[nH]c2ccc(Cl)cc2c1CCc1cc(OC)c(OC)c(OC)c1
[1]
  IC50: > 40000 nM

## CCOC(=O)c1[nH]c2ccccc2c1Cc1cc(OC)c(OC)c(OC)c1
[1]
  IC50: 5400 nM

## CCOC(=O)c1c(CC)c(CC)c(C)n1Cc1cc(OC)c(OC)c(OC)c1
[1]
  IC50: > 40000 nM

## CCOC(=O)c1[nH]c2ccc(Cl)cc2c1Cc1cc(OC)c(OC)c(OC)c1
[2]
  IC50: 230 nM
[1]
  IC50: 2500 nM
[3]
  inhibition: 39%

## COC(=O)c1[nH]c2ccccc2c1Cc1cc(OC)c(OC)c(OC)c1
[2]
  IC50: 190 nM
[1]
  IC50: 4200 nM
[3]
  inhibition: 33%

## CCOC(=O)c1cn(Cc2cc(OC)c(OC)c(OC)c2)cn1
[1]
  IC50: > 40000 nM

## CCOC(=O)c1[nH]c2ccc(Cl)cc2c1Sc1cc(OC)c(OC)c(OC)c1
[1]
  IC50: 2200 nM
[3]
  inhibition: 53%

## CCOC(=O)c1cccn1Cc1cc(OC)c(OC)c(OC)c1
[1]
  IC50: > 40000 nM

## CCOC(=O)c1c(C)c(C)c(C)n1Cc1cc(OC)c(OC)c(OC)c1
[1]
  IC50: > 40000 nM

## COc1cc(C(=O)c2c[nH]c3ccc(Cl)cc23)cc(OC)c1OC
[2]
  IC50: 53 nM
[1]
  IC50: 2500 nM
[3]
  inhibition: 44%

## COC(=O)c1[nH]c2ccccc2c1Sc1cc(OC)c(OC)c(OC)c1
[1]
  IC50: 2900 nM
[3]
  inhibition: 74%

## CCOC(=O)c1[nH]c2ccc(OC)cc2c1C(O)c1cc(OC)c(OC)c(OC)c1 (stereo unspecified)
[1]
  IC50: > 40000 nM

## COC(=O)c1[nH]c2ccc(OC)cc2c1S(=O)(=O)c1cc(OC)c(OC)c(OC)c1
[1]
  IC50: > 40000 nM

## COc1cc(C(=O)c2c[nH]c3ccccc23)cc(OC)c1OC
[2]
  IC50: 150 nM
[1]
  IC50: 3500 nM
[3]
  inhibition: 26%

## CCOC(=O)c1[nH]c2ccc(Cl)cc2c1C(=O)C(=O)c1cc(OC)c(OC)c(OC)c1
[1]
  IC50: > 40000 nM

## CCOC(=O)c1[nH]c2ccc(OC)cc2c1C(=O)c1cc(OC)c(OC)c(OC)c1
[2]
  IC50: 90 nM
[1]
  IC50: 2600 nM
[3]
  inhibition: 49%

## COC(=O)c1[nH]c2ccc(Cl)cc2c1C(=O)c1cc(OC)c(OC)c(OC)c1
[2]
  IC50: 30 nM
[1]
  IC50: 1600 nM
[3]
  inhibition: 61%

## CCOC(=O)c1cccn1C(=O)c1cc(OC)c(OC)c(OC)c1
[2]
  IC50: > 2500 nM
[1]
  IC50: 32000 nM

## COc1ccc2[nH]cc(Cc3cc(OC)c(OC)c(OC)c3)c2c1
[1]
  IC50: 14000 nM

## CCOC(=O)c1[nH]c2ccc(Cl)cc2c1C(=O)Cc1cc(OC)c(OC)c(OC)c1
[1]
  IC50: > 40000 nM

## COC(=O)c1[nH]c2ccc(OC)cc2c1S(=O)c1cc(OC)c(OC)c(OC)c1 (stereo unspecified)
[1]
  IC50: > 40000 nM

## CC(=O)O[C@H]1C(=O)[C@@]2(C)[C@H]([C@H](OC(=O)c3ccccc3)[C@]3(O)C[C@H](OC(=O)[C@H](O)[C@@H](NC(=O)c4ccccc4)c4ccccc4)C(C)=C1C3(C)C)[C@]1(OC(C)=O)CO[C@@H]1C[C@@H]2O [PACLITAXEL]
[10]
  IC50: 21 nM
[14]
  IC50: 6 nM
[21]
  IC50: 7 nM

## CCOC(=O)c1[nH]c2ccc(OC)cc2c1Cc1cc(OC)c(OC)c(OC)c1
[2]
  IC50: 93 nM
[1]
  IC50: 2800 nM
[3]
  inhibition: 42%

## COc1cc(Cc2c[nH]c3ccc(Cl)cc23)cc(OC)c1OC
[1]
  IC50: 24000 nM

## CCOC(=O)c1[nH]c2ccccc2c1C(=O)c1cc(OC)c(OC)c(OC)c1
[2]
  IC50: 80 nM
[1]
  IC50: 2600 nM
[3]
  inhibition: 51%

## CCOC(=O)c1c(C)cc(C)n1Cc1cc(OC)c(OC)c(OC)c1
[1]
  IC50: > 40000 nM

## COc1cc(Sc2c[nH]c3ccc(Cl)cc23)cc(OC)c1OC
[1]
  IC50: 2600 nM
[3]
  inhibition: 51%

## COc1cc(Cn2c(C)c(C)c(C)c2C(=O)OCCOCCO)cc(OC)c1OC
[1]
  IC50: > 40000 nM
